Experimental findings from ChEMBL document CHEMBL1159377, “Synthetic approach to exo-endo cross-conjugated cyclohexadienones and its application to the syntheses of dehydrobrachylaenolide, isodehydrochamaecynone, and trans-isodehydrochamaecynone” (J Nat Prod, 2003) are described below.

The structures appear in SMILES notation.

Series [1] has as its system Coptotermes formosanus. Description: Insecticidal activity against Coptotermes formosanus assessed as mortality at 1000 ppm after 5 days by filter paper contact method relative to control. The class given is functional.
Series [2] deals with Coptotermes formosanus. Description: Insecticidal activity against Coptotermes formosanus assessed as mortality at 100 ppm after 1 day by filter paper contact method relative to control. The format is functional.
The test system of series [3] is Coptotermes formosanus. Description: Insecticidal activity against Coptotermes formosanus assessed as mortality at 100 ppm after 5 days by filter paper contact method relative to control. The class given is functional.
Series [4] deals with Coptotermes formosanus. The series can be described thus: Insecticidal activity against Coptotermes formosanus assessed as mortality at 100 ppm after 2 days by filter paper contact method relative to control. The format is functional.
The test system of series [5] is Coptotermes formosanus. Description: Insecticidal activity against Coptotermes formosanus assessed as mortality at 1000 ppm after 1 day by filter paper contact method relative to control. The class given is functional.
Series [6] concerns Coptotermes formosanus. Description: Insecticidal activity against Coptotermes formosanus assessed as mortality at 1000 ppm after 2 days by filter paper contact method relative to control. The format is functional.
Series [7] has as its system A549. The series can be described thus: Inhibition of IL-1-beta-induced ICAM1 protein expression in human A549 cells at 100 uM treated for 1 hr before IL1-beta challenge for 6 hrs relative to control. The class given is functional. Summed up: (§1)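 A549 cells at 3 × 10⁴/well pretreated with compound 1 h, then IL-1β at 0.25 ng/mL final for 6 h. Cells fixed in 1% paraformaldehyde and blocked with 1% BSA overnight. Mouse anti-human ICAM-1 and peroxidase anti-mouse IgG each 60 min at 37 °C. o-Phenylenediamine/H₂O₂ substrate (citrate pH 5.3), 20 min dark, A415. Expression normalised between IL-1β-treated and unstimulated wells. Triplicate.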

Series [8] relates to A549. The series can be described thus: Inhibition of IL-1-beta-induced ICAM1 protein expression in human A549 cells at 32 uM treated for 1 hr before IL1-beta challenge for 6 hrs relative to control. The format is functional. Summed up: as §1
The subject of series [9] is A549. The series can be described thus: Inhibition of IL-1-beta-induced ICAM1 protein expression in human A549 cells at 10 uM treated for 1 hr before IL1-beta challenge for 6 hrs relative to control. The class given is functional. An outline of the steps:
as §1

Series [10] has as its system A549. The series can be described thus: Inhibition of IL-1-beta-induced ICAM1 protein expression in human A549 cells at 1 uM treated for 1 hr before IL1-beta challenge for 6 hrs relative to control. The class given is functional. An outline of the steps: as §1
The nature of series [11]: Cytotoxicity against human A549 cells after 24 hrs at 100 uM by MTT assay relative to control. The class given is cell-based. To be noted: read-out: T/C. An outline of the steps: (§2)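 A549 lung carcinoma cells grown in RPMI 1640 with 10% fetal calf serum, 50 µM 2-mercaptoethanol and penicillin-streptomycin-neomycin. Cells incubated with or without compound for 24 h, with MTT (500 µg/mL) present for the last 4 h. Formazan solubilised overnight in 5% SDS, absorbance read at 595 nm. Viability (%) = (sample − background)/(control − background) × 100. Triplicate cultures, mean ± SD.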
For orientation: Tetrazolium assays rely on reduction of a dye to a coloured formazan, in cell work by metabolically active cells.

Series [12] can be described thus: Cytotoxicity against human A549 cells after 24 hrs at 1 uM by MTT assay relative to control. The format is cell-based. To be noted: read-out: T/C. An outline of the steps:
as §2

A short description of series [13]: Cytotoxicity against human A549 cells after 24 hrs at 1000 uM by MTT assay relative to control. The format is cell-based. To be noted: read-out: T/C. Summed up:
as §2

In series [14] the test system is A549. Description: Inhibition of IL-1-beta-induced ICAM1 protein expression in human A549 cells at 1000 uM treated for 1 hr before IL1-beta challenge for 6 hrs relative to control. The class given is functional. Summed up:
as §1

Series [15] is described as follows: Cytotoxicity against human A549 cells after 24 hrs at 10 uM by MTT assay relative to control. The class given is cell-based. To be noted: read-out: T/C. Summed up: as §2
Series [16] deals with A549. Description: Inhibition of IL-1-beta-induced ICAM1 protein expression in human A549 cells treated for 1 hr before IL1-beta challenge for 6 hrs. The format is functional, cell-based. Summed up:
as §1

For series [17], the system named is A549. The series can be described thus: Inhibition of IL-1-beta-induced ICAM1 protein expression in human A549 cells at 320 uM treated for 1 hr before IL1-beta challenge for 6 hrs relative to control. The format is functional. An outline of the steps: as §1
Series [18] has as its system A549. Description: Cytotoxicity against human A549 cells after 24 hrs by MTT assay. To be noted: A549, 24 h. The class given is cell-based. Summed up:
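A549 cells (RPMI 1640, 10% FCS, 50 µM 2-mercaptoethanol, antibiotics) incubated with test compound 24 h; MTT 500 µg/mL pulsed for final 4 h; formazan dissolved in 5% SDS overnight; absorbance 595 nm. Viability % = (sample − background)/(control − background) × 100. Triplicate cultures.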

Series [19] is described as follows: Cytotoxicity against human A549 cells after 24 hrs at 320 uM by MTT assay relative to control. To be noted: read-out: T/C. The class given is cell-based. An outline of the steps: as §2
In series [20] the test system is A549. The series can be described thus: Inhibition of IL-1-beta-induced ICAM1 protein expression in human A549 cells at 3.2 uM treated for 1 hr before IL1-beta challenge for 6 hrs relative to control. The format is functional. Summed up: as §1
Series [21] in a line: Cytotoxicity against human A549 cells after 24 hrs at 3.2 uM by MTT assay relative to control. The format is cell-based. To be noted: read-out: T/C. Summed up:
as §2

The nature of series [22]: Cytotoxicity against human A549 cells after 24 hrs at 32 uM by MTT assay relative to control. The format is cell-based. To be noted: read-out: T/C. An outline of the steps:
as §2

Series [23] deals with Coptotermes formosanus. The series can be described thus: Insecticidal activity against Coptotermes formosanus assessed as mortality at 1000 ppm after 7 days by filter paper contact method relative to control. The format is functional.
Series [24] concerns Coptotermes formosanus. The series can be described thus: Insecticidal activity against Coptotermes formosanus assessed as mortality at 100 ppm after 7 days by filter paper contact method relative to control. The format is functional.

As to `C#C[C@@H]1CC[C@@]2(C)CCC(=O)[C@@H](C)[C@@H]2C1`, the Activity was determined as 100% in series [1]; 0% in series [2]; 0% in series [3]; 0% in [4]; 0% in series [5]; 93% in [6].

Broadly, the IC50 is the concentration that inhibits the measured activity by half. In the case of `C=C1C(=O)C=C[C@]2(C)CC[C@H]3C(=C)C(=O)O[C@H]3[C@@H]12` [DEHYDROBRACHYLAENOLIDE], the T/C in [7] was -0.3%; in series [8], 0.1%; in series [9] it was 1.1%; in series [10], 75.5%; in series [14], -3.3%; in [17], -1.4%. Also, the T/C in series [20] turned out to be 44.4%. Further, in [11], the viability at 24 h, 100 µM turned out to be 29.3%. Moreover, the viability at 24 h, 1 µM in [12] came to 100%. Also, the viability at 24 h, 1000 µM in series [13] was found to be 11.8%. For the same compound, the viability at 24 h, 10 µM in series [15] was found to be 93.8%. Besides, the Activity result in series [16] was “Dose-dependent effect”. Moreover, the concentration for half-maximal inhibition (IC50) amounted to 3 µM in series [16] and 55 µM in [18]. In [19], the viability at 24 h, 320 µM came to 28.6%. The viability at 24 h, 3.2 µM in [21] was 90.8%. The viability at 24 h, 32 µM in series [22] turned out to be 68.8%.

The compound `C[C@@H]1C(=O)O[C@@H]2[C@H]1CC[C@@]1(C)CCC(=O)[C@@H](C)[C@H]21` displayed an IC50 in [16] greater than 1000 µM.

In the case of `C=C1C(=O)O[C@H]2[C@H]3[C@H](C)C(=O)C=C[C@]3(C)CC[C@@H]12` [TUBERIFERINE], 7.4 µM corresponded to half-maximal inhibition in [16] (IC50).

Regarding `C#C[C@@H]1CC[C@@]2(C)C=CC(=O)[C@@H](C)[C@H]2C1` [CHAMAECYNONE], the Activity was determined as 100% in [1]; 0% in series [2]; 27% in series [3]; 0% in [4]; 27% in [5]; 100% in [23]. Further, the Activity was 97% in series [6] and 87% in [24].

Take `C#C[C@@H]1CC[C@@]2(C)C=CC(=O)[C@@H](C)[C@@H]2C1`: the Activity is 100% in series [1]; 0% in [2]; 43% in [3]; 0% in [4]; 80% in series [5]; 100% in [23]. Moreover, the results for the Activity in series [6] and in series [24] were 97% and 100%, respectively.

Regarding `C#C[C@@H]1CC[C@@]2(C)C=CC(=O)C(=C)[C@@H]2C1`, the Activity was 100% in [1]; 0% in series [2]; 17% in series [3]; 3% in series [4]; 33% in series [5]; 93% in series [6].

In turn, `C=C1C(=O)O[C@H]2[C@H]3[C@H](C)C(=O)CC[C@]3(C)CC[C@@H]12` returned an IC50 in series [16] of 17 µM.

On to `C#C[C@@H]1CC[C@@]2(C)C=CC(=O)C(C)=C2C1` [DEHYDROCHAMAECYNONE], for which the Activity in series [1] was 100%; in [2] it was 0%; in [3] it was 7%; in [4], 0%; in [5], 13%; in series [6], 90%.
